Screens from PubChem BioAssay.
PAD4 FP inh = human PAD4 inhibitors, primary screen, biochemical, fluorescence polarization, 1536-well format | Protein-arginine deiminase type-4 (Homo sapiens), Q9UM07 | recombinant PAD4, RCA probe fluorescence polarization | actives 0.41% (n = 330,000) | inhibition, % at 6.36 µM;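 active means percent inhibition above a cutoff equal to the mean of all tested compounds plus 3 SD, cut at about 15% in these data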;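 further: 0% = PAD4 with RCA probe and DMSO and 100% = probe without PAD4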
GSTO1 counter = inhibitors of recombinant GSTO1, primary screen, counter-screen for RBBP9 inhibitor project, biochemical, fluorescence polarization; activity-based probe fluorescence polarization; inhibition, % at 5.96 µM; actives 1.1% (n = 300,000);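 active means inhibition above the campaign mean inhibition plus 3 SD, cut at about 35% in these data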;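 further: 0% = GSTO1-1 with DMSO and 100% = wells lacking GSTO1-1 enzyme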
Target sequence (P78417 whole entry, looked up): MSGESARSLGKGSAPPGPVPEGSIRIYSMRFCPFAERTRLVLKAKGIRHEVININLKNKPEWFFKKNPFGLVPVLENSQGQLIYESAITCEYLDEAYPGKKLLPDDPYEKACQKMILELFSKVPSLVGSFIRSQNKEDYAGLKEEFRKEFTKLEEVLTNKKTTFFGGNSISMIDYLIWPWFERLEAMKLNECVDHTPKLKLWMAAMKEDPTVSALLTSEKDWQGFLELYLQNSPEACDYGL
PP5 primary = PP5 phosphatase inhibitors, primary screen, biochemical, fluorescence; Serine/threonine-protein phosphatase 5 (Homo sapiens), P53041; purified PP5c, OMFP substrate fluorescence; inhibition, % at 6.7 µM; actives 0.18% (n = 320,000);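 active means inhibition above the campaign's mean inhibition across all tested compounds plus 3 SD, cut at about 9.5% in these data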;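 further: 0% = DMSO only and 100% = 100 µM cantharidin control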
Target sequence (P53041 whole entry, looked up): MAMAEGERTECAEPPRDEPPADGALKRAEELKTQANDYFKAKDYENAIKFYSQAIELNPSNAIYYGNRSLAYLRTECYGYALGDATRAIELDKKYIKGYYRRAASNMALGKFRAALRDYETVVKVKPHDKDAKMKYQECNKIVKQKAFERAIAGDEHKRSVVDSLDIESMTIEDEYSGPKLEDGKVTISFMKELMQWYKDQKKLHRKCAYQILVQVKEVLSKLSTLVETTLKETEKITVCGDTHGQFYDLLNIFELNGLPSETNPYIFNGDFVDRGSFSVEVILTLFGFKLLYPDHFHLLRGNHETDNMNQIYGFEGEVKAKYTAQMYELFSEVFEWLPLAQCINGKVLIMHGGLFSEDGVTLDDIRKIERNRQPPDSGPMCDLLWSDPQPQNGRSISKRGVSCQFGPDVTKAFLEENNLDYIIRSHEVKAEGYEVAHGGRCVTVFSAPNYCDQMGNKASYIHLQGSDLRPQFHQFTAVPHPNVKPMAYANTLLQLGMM
Apaf1 inhib = inhibitors of human Apaf-1 apoptosome, primary screen, biochemical, DEVD-Rh110 fluorescence, uHTS. Apoptotic protease-activating factor 1 (Homo sapiens), O14727. reconstituted apoptosome caspase-3 activity. inhibition, % at 20 µM. actives 0.71% (n = 330,000). AID 489030, 2010; active means inhibition of at least 40% at 20 µM;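 further: plate controls were DMSO wells for no effect and DEVD-CHO caspase inhibitor wells for full effect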
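Assay system – apoptosome proteins · Medium – Hepes buffer, pH 7.5 · Also added – cytochrome c with DEVD-Rh110 · Timing – 30 min compound preincubation, 50 min activation, room temperature · Detection – Rh110 fluorescence, excitation 480 nm, emission 540 nm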
CTSL1 counter = Fasciola hepatica cathepsin L1 inhibitors, primary screen, counter-screen for PFM18AAP inhibitor project, biochemical, QFRET, fluorogenic peptide substrate; recombinant F. hepatica cathepsin L1, Z-Leu-Arg-MCA fluorescence; inhibition, % at 5.96 µM; actives 0.49% (n = 300,000); AID 1906, 2009;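 active means inhibition above the mean of all tested compounds plus 3 SD, set per screening campaign, cut at about 17% in these data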;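 further: 0% = plate median of test compound wells and 100% = 1 µM Z-Phe-Ala-diazomethylketone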
UCH37 DUB inh = inhibitors of human UCH37 deubiquitinase, primary screen, biochemical, Ub-AMC cleavage, fluorescence. purified proteasome/UCH37. inhibition, % (test concentration not listed). actives 0.33% (n = 330,000);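 active means mean inhibition over replicate wells above about 20%, limit read from the data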;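 further: 0% = compound-free wells with enzyme and 100% = wells lacking proteasome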
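Material: human UCH37 enzyme supplied as purified proteasome complex / Amount: 0.15 nM proteasome as dispensed / Buffer or medium: pH 7.4 Tris-HCl (50 mM) with ovalbumin, ATP-MgCl2, DTT / Times: preincubation 30 min, reaction 25 min, room temperature / Technique: AMC fluorescence from Ub-AMC cleavage, excitation 355 nm, emission 460 nm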
GSTO1 confirm = GSTO1 inhibitor hit confirmation, counter-screen for RBBP9 inhibitor project, biochemical, fluorescence polarization, triplicate. recombinant GSTO1, probe fluorescence polarization. AID 2176, 2009. actives 54% (n = 2,400). shares compounds with GSTO1 counter. inhibition, % at 5.96 µM;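 active means inhibition above the primary screen's cutoff, its mean inhibition plus 3 SD, cut at about 35% in these data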;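 further: loss of polarization as inhibitors block binding of rhodamine sulfonate ester activity probe; 0% = GSTO1 with DMSO and 100% = wells lacking GSTO1 enzyme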
GSTO1 ABPP inh = inhibitors of purified human GSTO1, late-stage follow-up, biochemical, gel ABPP, SE-Rh probe, percent inhibition; shares compounds with GSTO1 counter; recombinant GSTO1, gel ABPP SE-Rh probe fluorescence; inhibition, % at 1 µM; actives 30% (n = 130);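 active means inhibition of the enzyme GSTO1 above about 75%, limit read from the data; inactive means inhibition below that limit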
PP5 inh confirm = PP5 phosphatase inhibitors, confirmation, biochemical, fluorescence, human; inhibition, % at 6.7 µM; actives 22% (n = 460); shares compounds with PP5 primary; Purified PP5, fluorogenic phosphatase substrate; in the data active means inhibition above about 9.5%
PP1 inh counter = PP1 phosphatase inhibitors, counter-screen for PP5 inhibitor project, biochemical, fluorescence, triplicate; shares compounds with PP5 primary; PP1 enzyme, fluorescent phosphatase substrate; inhibition, % at 6.7 µM; actives 4% (n = 460); in the data active means inhibition above about 16%
Starred values were filed as active, the others as inactive; / = not tested or not shown. A selection: hits, their analogues and other compounds. The true share with any hit is near 2%.

SMILES	PAD4 FP inh	GSTO1 counter	PP5 primary	Apaf1 inhib	CTSL1 counter	UCH37 DUB inh	GSTO1 confirm	others
Cc1ccc(Sc2ccc(NC(=O)CCl)cc2)c(C)c1	3.4	77.9*	5.3	0.3	1.1	0.4	88.8*
CCC(C)[C@H](NC(=O)C1(c2ccccc2)CCN(C(=O)OC(C)(C)C)CC1)C(=O)N[C@@H](C(=O)O)c1ccccc1 (some centres not stated)	-3.0	7.9	4.1	3.7	4.1	4.6	/
C#CC(=O)N(c1cccc(OC)c1)C(C(=O)NC1CCCC1)c1cccs1 (configuration not stated)	6.3	76.4*	0.4	8.7	11.0	4.2	76.0*
CC(Sc1nc2ncc(Cl)cc2[nH]1)C(=O)c1c(N)n(C)c(=O)n(C)c1=O (configuration not stated)	-8.2	73.8*	-1.3	-1.5	-2.6	0.8	5.9
COC(=O)CCC(=O)OC1(C)C(=O)C2=CN(CC(C)C)C(c3ccc(OC)cc3)=CC2=C(Br)C1=O (configuration not stated)	-5.7	58.6*	14.7*	52.0*	-0.9	/	52.5*	PP5 inh confirm=30.8*;PP1 inh counter=11.7
Cc1ccc(-c2noc(CSc3nnnn3C3CCCCC3)n2)cc1	-1.1	39.6*	0.9	16.4	3.5	4.2	32.6
Cc1[nH]c2ccccc2c1C=NNc1nc(Nc2ccccc2)nc(N2CCOCC2)n1	/	/	/	/	/	2.4	/
COc1c(C=NNc2ccc([N+](=O)[O-])cc2[N+](=O)[O-])c(C)nn1-c1ccccc1	/	/	/	/	/	8.4	/
O=C(NN=Cc1cccc(Br)c1)c1ccc(N2CCCC2=O)cc1	/	/	/	/	/	6.6	/
Oc1ccccc1NCC(O)Cn1ccc2ccccc21 (configuration not stated)	-5.9	66.0*	9.8*	4.1	-1.5	3.4	7.2	PP5 inh confirm=4.1;PP1 inh counter=-1.6
Cc1ccc2c(c1)-c1c(cnn1CC(=O)NC(C)CCc1ccco1)CO2 (configuration not stated)	0.9	0.2	5.1	9.4	0.3	1.3	/
CCc1cccc(NC(=O)CSC2=NS(=O)(=O)c3ccccc32)c1	8.7	54.6*	-2.0	-13.5	3.3	8.9	1.4
O=C(C1=C[C@H](c2ccccc2)C[C@H](OCCCCO)O1)N1CCN(Cc2ccc3c(c2)OCO3)CC1	1.3	-1.1	2.8	1.3	-2.9	3.9	/
COc1ccc(CCn2c(NN)nc3c2c(=O)[nH]c(=O)n3C)cc1	-3.9	41.5*	0.8	-32.4	13.5	/	7.8
COc1ccc(C(C)=NN=C(N)N)c(O)c1	/	/	/	/	/	1.5	/
O=C1c2ccccc2C(=O)C12OC2c1cccc2ccccc12 (configuration not stated)	-15.1	75.4*	10.0*	94.5*	62.3*	23.9*	70.5*	PP5 inh confirm=34.9*;PP1 inh counter=16.8*
NC(=O)c1ccccc1NC(=O)Nc1cccc2ccccc12	-1.0	3.1	-0.4	-2.9	1.9	-2.6	/
CC1(OC(=O)C2CCCC2)C(=O)C=C2C=C(c3ccsc3)N(C3CC3)C=C2C1=O (configuration not stated)	7.2	47.1*	7.8	36.6	1.4	1.2	4.3
O=C(c1ccccc1)c1nn(-c2ccc(Cl)cc2)c(=O)cc1C(F)(F)F	2.1	76.1*	3.7	28.4	2.3	-6.9	78.5*
CCOc1cccc(CNc2ccc(O)cc2)c1OCc1ccc(Cl)cc1Cl	-3.3	78.1*	5.8	22.5	3.4	3.6	9.6
CCOc1ccc(S(=O)(=O)NCCC2=CCCCC2)c2ccccc12	0.6	-10.2	0.0	1.6	-1.3	1.7	/
Cc1cc(C)c(O)c(CN(C)Cc2cc(Cl)cc(Cl)c2O)c1	/	/	/	/	/	0.1	/
C=CCN1C=C2C(=O)C(C)(OC(=O)C3CCCC3)C(=O)C=C2C=C1c1ccsc1 (configuration not stated)	-1.7	40.9*	6.9	33.8	4.6	3.7	5.4
COc1ccc2[nH]c3c(c2c1)CCN1C(=O)C(CC(=O)NCCC2=CCCCC2)C[C@H](C(=O)N2CCCCC2)[C@@]31CCc1ccccc1 (some centres not stated)	-6.7	/	/	10.5	/	3.9	/
CC(=O)C1=C(c2ccccc2)OC(N)=C(C#N)C1c1ccccc1C (configuration not stated)	-1.4	-0.3	2.3	18.5	-26.9	1.2	/
SMILES	PAD4 FP inh	GSTO1 counter	PP5 primary	Apaf1 inhib	CTSL1 counter	UCH37 DUB inh	GSTO1 confirm	others
Cc1ccc(NC(=O)c2cc(CC(C)C)nc3ccccc23)cc1	-2.9	42.3*	0.4	2.0	-22.8	-0.2	4.4
NS(=O)(=O)c1ccc2nc(NC(=O)c3ccc4c(c3)OCCO4)sc2c1	-1.6	42.2*	1.5	-17.6	0.1	-18.8	-1.1
CCOc1ccc(CNC2CCCc3ccccc32)cc1 (configuration not stated)	-2.1	0.7	-1.9	9.3	-2.2	4.1	/
C#CC(=O)N(c1ccc(OC)c(OC)c1)C(C(=O)NC1CCCC1)c1cccs1 (configuration not stated)	5.0	48.0*	2.0	-4.2	6.5	5.6	51.9*
O=C(Oc1ccc(OC(=O)c2ccco2)c(S(=O)(=O)c2ccc(Br)cc2)c1)c1ccco1	3.1	48.9*	1.6	7.0	-4.2	/	4.4
COc1cc(C=NNC(=O)c2ccc(O)cc2)ccc1Oc1ccc([N+](=O)[O-])cn1	/	/	/	/	/	1.4	/
Cc1ccc(S(=O)(=O)N2CCN(S(=O)(=O)c3ccc(C)cc3)C2c2ccccc2)cc1	0.7	-0.8	1.8	2.4	-0.5	1.5	/
CC(=NOCC(=O)Nn1c(=O)[nH]c2ccccc2c1=O)c1ccccc1	/	/	/	/	/	-3.6	/
Cc1ccc(C=NNC(=O)C(NC(=O)c2ccccc2)c2n[nH]c(=O)c3ccccc23)cc1 (configuration not stated)	/	/	/	/	/	-0.4	/
CC1=NN(C(=O)COc2ccccc2)C(O)(c2ccccc2)C1 (configuration not stated)	-1.7	3.5	-0.3	-5.1	0.2	0.2	/
O=c1cc(-c2ccc(O)c(O)c2)oc2cc(O)cc(O)c12	1.3	50.1*	1.1	7.6	-3.2	1.1	46.8*
CC1=C(C)/C(=N\OS(=O)(=O)c2ccc(C)cc2)C=CC1=O	-1.0	44.5*	3.4	/	4.1	/	7.0
